{"source": "ChEMBL document CHEMBL1152893", "about": "“Synthesis and in vitro trichomonicidal, giardicidal and amebicidal activity of N-acetamide(sulfonamide)-2-methyl-4-nitro-1H-imidazoles” (Eur J Med Chem, 2009)", "note": "pIC50: −log10 of the molar value."}
{"system": "Trichomonas vaginalis", "experiment": "Antiparasitic activity against Trichomonas vaginalis GT3 trophozoites after 48 hrs by […]", "assay_type": "functional, organism-based", "conditions": "GT3, 48 h", "outline": "(§1)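 Axenic trophozoites grown in modified TYI-S-33 with 10% calf serum and bovine bile; exposed 48 h at 37 °C to increasing compound concentrations, DMSO as negative control. Then washed, subcultured 48 h in fresh drug-free medium and counted. IC50 by Probit analysis; triplicate, repeated at least twice.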"}
{"compound": "COc1ccc(S(=O)(=O)n2cc([N+](=O)[O-])nc2C)cc1", "pIC50": 5.08}
{"compound": "Cc1nc([N+](=O)[O-])cn1S(=O)(=O)c1ccccc1", "pIC50": 4.90}
{"compound": "Cc1ccc(S(=O)(=O)n2cc([N+](=O)[O-])nc2C)cc1", "pIC50": 5.00}
{"compound": "Cc1nc([N+](=O)[O-])cn1S(=O)(=O)c1ccc(Cl)cc1", "pIC50": 5.12}
{"compound": "Cc1ncc([N+](=O)[O-])n1CCO", "note": "[METRONIDAZOLE]", "pIC50": 6.54}
{"compound": "Cc1nc([N+](=O)[O-])cn1S(=O)(=O)c1ccc(F)cc1", "pIC50": 4.94}
{"compound": "Cc1nc([N+](=O)[O-])cn1CC(=O)Nc1ccc(C#N)cc1", "pIC50": 4.85}
{"compound": "Cc1nc([N+](=O)[O-])cn1CC(=O)Nc1ccc(Cl)cc1", "pIC50": 5.04}
{"system": "Entamoeba histolytica", "experiment": "Ratio of 2-methyl-4(5)-nitroimidazole IC50 to compound IC50 for Entamoeba histolytica HM-1:IMSS trophozoites", "assay_type": "functional", "conditions": "not given"}
{"compound": "Cc1ccc(S(=O)(=O)n2cc([N+](=O)[O-])nc2C)cc1", "Ratio IC50": 2}
{"system": "not listed separately", "experiment": "Selectivity index, ratio of CC50 for MDCK cells to IC50 for Entamoeba histolytica HM-1:IMSS trophozoites", "assay_type": "functional", "conditions": "not given"}
{"compound": "COc1ccc(S(=O)(=O)n2cc([N+](=O)[O-])nc2C)cc1", "Ratio CC50/IC50": 38}
{"compound": "Cc1nc([N+](=O)[O-])cn1S(=O)(=O)c1ccccc1", "Ratio CC50/IC50": 188}
{"compound": "Cc1ccc(S(=O)(=O)n2cc([N+](=O)[O-])nc2C)cc1", "Ratio CC50/IC50": 278}
{"compound": "Cc1nc([N+](=O)[O-])cn1S(=O)(=O)c1ccc(Cl)cc1", "Ratio CC50/IC50": 144}
{"compound": "Cc1nc([N+](=O)[O-])cn1S(=O)(=O)c1ccc(F)cc1", "Ratio CC50/IC50": 183}
{"compound": "Cc1nc([N+](=O)[O-])cn1CC(=O)Nc1ccc(C#N)cc1", "Ratio CC50/IC50": 16}
{"compound": "Cc1nc([N+](=O)[O-])cn1CC(=O)Nc1ccc(Cl)cc1", "Ratio CC50/IC50": 35}
{"system": "not listed separately", "experiment": "Selectivity index, ratio of CC50 for MDCK cells to IC50 for Trichomonas vaginalis GT3 trophozoites", "assay_type": "functional", "conditions": "not given"}
{"compound": "COc1ccc(S(=O)(=O)n2cc([N+](=O)[O-])nc2C)cc1", "Ratio CC50/IC50": 38}
{"compound": "Cc1nc([N+](=O)[O-])cn1S(=O)(=O)c1ccccc1", "Ratio CC50/IC50": 101}
{"compound": "Cc1ccc(S(=O)(=O)n2cc([N+](=O)[O-])nc2C)cc1", "Ratio CC50/IC50": 99}
{"compound": "Cc1nc([N+](=O)[O-])cn1S(=O)(=O)c1ccc(Cl)cc1", "Ratio CC50/IC50": 76}
{"compound": "Cc1nc([N+](=O)[O-])cn1S(=O)(=O)c1ccc(F)cc1", "Ratio CC50/IC50": 71}
{"compound": "Cc1nc([N+](=O)[O-])cn1CC(=O)Nc1ccc(C#N)cc1", "Ratio CC50/IC50": 47}
{"compound": "Cc1nc([N+](=O)[O-])cn1CC(=O)Nc1ccc(Cl)cc1", "Ratio CC50/IC50": 70}
{"system": "Trichomonas vaginalis", "experiment": "Ratio of Benznidazole IC50 to compound IC50 for Trichomonas vaginalis GT3 trophozoites", "assay_type": "functional", "conditions": "not given"}
{"compound": "Cc1nc([N+](=O)[O-])cn1CC(=O)Nc1ccc(Cl)cc1", "Ratio IC50": 2}
{"system": "Giardia intestinalis", "experiment": "Antiparasitic activity against Giardia intestinalis IMSS:0696 trophozoites after 48 hrs by […]", "assay_type": "functional, organism-based", "conditions": "Giardia duodenalis, IMSS:0696, 48 h", "outline": "as §1"}
{"compound": "COc1ccc(S(=O)(=O)n2cc([N+](=O)[O-])nc2C)cc1", "pIC50": 5.18}
{"compound": "Cc1nc([N+](=O)[O-])cn1S(=O)(=O)c1ccccc1", "pIC50": 4.92}
{"compound": "Cc1ccc(S(=O)(=O)n2cc([N+](=O)[O-])nc2C)cc1", "pIC50": 4.85}
{"compound": "Cc1nc([N+](=O)[O-])cn1S(=O)(=O)c1ccc(Cl)cc1", "pIC50": 4.81}
{"compound": "Cc1ncc([N+](=O)[O-])n1CCO", "note": "[METRONIDAZOLE]", "pIC50": 5.27}
{"compound": "Cc1nc([N+](=O)[O-])cn1S(=O)(=O)c1ccc(F)cc1", "pIC50": 4.97}
{"compound": "Cc1nc([N+](=O)[O-])cn1CC(=O)Nc1ccc(C#N)cc1", "pIC50": 4.95}
{"compound": "Cc1nc([N+](=O)[O-])cn1CC(=O)Nc1ccc(Cl)cc1", "pIC50": 4.80}
{"system": "not listed separately", "experiment": "Cytotoxicity against MDCK cells after 72 hrs by MTT assay", "assay_type": "cell-based, Canis lupus familiaris", "conditions": "dog", "outline": "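MDCK cells in DMEM with 10% FBS and penicillin/streptomycin, 37 °C, 5% CO2. 1.5×10⁴ cells/well seeded; above 80% confluence, medium replaced and compounds added from 6.25 upward, DMSO final 0.05%. After 72 h, MTT added for 4 h at 37 °C. Formazan dissolved in acidified isopropanol (0.4 N HCl), OD 540 nm; untreated cells as negative control; CC50 calculated.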", "units": {"CC50 at 72 h": "µM"}}
{"compound": "COc1ccc(S(=O)(=O)n2cc([N+](=O)[O-])nc2C)cc1", "CC50 at 72 h": 321}
{"compound": "Cc1nc([N+](=O)[O-])cn1S(=O)(=O)c1ccccc1", "CC50 at 72 h": 1270}
{"compound": "Cc1ccc(S(=O)(=O)n2cc([N+](=O)[O-])nc2C)cc1", "CC50 at 72 h": 988}
{"compound": "Cc1nc([N+](=O)[O-])cn1S(=O)(=O)c1ccc(Cl)cc1", "CC50 at 72 h": 578}
{"compound": "Cc1ncc([N+](=O)[O-])n1CCO", "note": "[METRONIDAZOLE]", "CC50 at 72 h": 68}
{"compound": "Cc1nc([N+](=O)[O-])cn1S(=O)(=O)c1ccc(F)cc1", "CC50 at 72 h": 813}
{"compound": "Cc1nc([N+](=O)[O-])cn1CC(=O)Nc1ccc(C#N)cc1", "CC50 at 72 h": 672}
{"compound": "Cc1nc([N+](=O)[O-])cn1CC(=O)Nc1ccc(Cl)cc1", "CC50 at 72 h": 642}
{"system": "Giardia intestinalis", "experiment": "Ratio of 2-methyl-4(5)-nitroimidazole IC50 to compound IC50 for Giardia intestinalis IMSS:0696 trophozoites", "assay_type": "functional, Giardia duodenalis", "conditions": "not given"}
{"compound": "COc1ccc(S(=O)(=O)n2cc([N+](=O)[O-])nc2C)cc1", "Ratio IC50": 2}
{"system": "Giardia intestinalis", "experiment": "Ratio of Benznidazole IC50 to compound IC50 for Giardia intestinalis IMSS:0696 trophozoites", "assay_type": "functional, Giardia duodenalis", "conditions": "not given"}
{"compound": "COc1ccc(S(=O)(=O)n2cc([N+](=O)[O-])nc2C)cc1", "Ratio IC50": 2}
{"compound": "Cc1nc([N+](=O)[O-])cn1CC(=O)Nc1ccc(C#N)cc1", "Ratio IC50": 2}
{"system": "Entamoeba histolytica", "experiment": "Amebicidal activity against Entamoeba histolytica HM-1:IMSS trophozoites after 48 hrs by […]", "assay_type": "functional, organism-based", "conditions": "not given", "outline": "as §1"}
{"compound": "COc1ccc(S(=O)(=O)n2cc([N+](=O)[O-])nc2C)cc1", "pIC50": 5.07}
{"compound": "Cc1nc([N+](=O)[O-])cn1S(=O)(=O)c1ccccc1", "pIC50": 5.17}
{"compound": "Cc1ccc(S(=O)(=O)n2cc([N+](=O)[O-])nc2C)cc1", "pIC50": 5.45}
{"compound": "Cc1nc([N+](=O)[O-])cn1S(=O)(=O)c1ccc(Cl)cc1", "pIC50": 5.39}
{"compound": "Cc1nc([N+](=O)[O-])cn1S(=O)(=O)c1ccc(F)cc1", "pIC50": 5.35}
{"compound": "Cc1nc([N+](=O)[O-])cn1CC(=O)Nc1ccc(C#N)cc1", "pIC50": 4.38}
{"compound": "Cc1nc([N+](=O)[O-])cn1CC(=O)Nc1ccc(Cl)cc1", "pIC50": 4.74}
{"system": "not listed separately", "experiment": "Selectivity index, ratio of CC50 for MDCK cells to IC50 for Giardia intestinalis IMSS:0696 trophozoites", "assay_type": "functional", "conditions": "not given"}
{"compound": "COc1ccc(S(=O)(=O)n2cc([N+](=O)[O-])nc2C)cc1", "Ratio CC50/IC50": 49}
{"compound": "Cc1nc([N+](=O)[O-])cn1S(=O)(=O)c1ccccc1", "Ratio CC50/IC50": 106}
{"compound": "Cc1ccc(S(=O)(=O)n2cc([N+](=O)[O-])nc2C)cc1", "Ratio CC50/IC50": 71}
{"compound": "Cc1nc([N+](=O)[O-])cn1S(=O)(=O)c1ccc(Cl)cc1", "Ratio CC50/IC50": 38}
{"compound": "Cc1nc([N+](=O)[O-])cn1S(=O)(=O)c1ccc(F)cc1", "Ratio CC50/IC50": 77}
{"compound": "Cc1nc([N+](=O)[O-])cn1CC(=O)Nc1ccc(C#N)cc1", "Ratio CC50/IC50": 60}
{"compound": "Cc1nc([N+](=O)[O-])cn1CC(=O)Nc1ccc(Cl)cc1", "Ratio CC50/IC50": 40}
{"system": "Trichomonas vaginalis", "experiment": "Ratio of 2-methyl-4(5)-nitroimidazole IC50 to compound IC50 for Trichomonas vaginalis GT3 trophozoites", "assay_type": "functional", "conditions": "not given"}
{"compound": "Cc1nc([N+](=O)[O-])cn1CC(=O)Nc1ccc(C#N)cc1", "Ratio IC50": 3}
{"compound": "Cc1nc([N+](=O)[O-])cn1CC(=O)Nc1ccc(Cl)cc1", "Ratio IC50": 5}
